TRPC6 inh: inhibitors of mouse TRPC6 channel; HEK293-TRPC6, membrane potential dye, ACh-evoked depolarization; active compounds read low; 310,000 compounds, 1.1% hits; AID 2553; B-score at 10 µM; Q61143;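 active means B-score under library mean minus 3 SD, initial fluorescence not abnormally high, positive integrated signal ratio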;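 further: B-score derived from integrated fluorescence ratio over the kinetic read; more negative B-score means stronger inhibition of depolarization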
TRPC4 inh: inhibitors of mouse TRPC4 channel | Q9QUQ5 | 300,000 compounds, 0.39% hits | AID 2247 | B-score at 10 µM | HEK293 TRPC4beta/mu-opioid, DAMGO-evoked Fluo4 calcium flux; active compounds read low;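 active means B-score over 3 SD under the library average, no early fluorescence shift, positive overall ratio signal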
Target sequence (Q9QUQ5 whole entry, looked up): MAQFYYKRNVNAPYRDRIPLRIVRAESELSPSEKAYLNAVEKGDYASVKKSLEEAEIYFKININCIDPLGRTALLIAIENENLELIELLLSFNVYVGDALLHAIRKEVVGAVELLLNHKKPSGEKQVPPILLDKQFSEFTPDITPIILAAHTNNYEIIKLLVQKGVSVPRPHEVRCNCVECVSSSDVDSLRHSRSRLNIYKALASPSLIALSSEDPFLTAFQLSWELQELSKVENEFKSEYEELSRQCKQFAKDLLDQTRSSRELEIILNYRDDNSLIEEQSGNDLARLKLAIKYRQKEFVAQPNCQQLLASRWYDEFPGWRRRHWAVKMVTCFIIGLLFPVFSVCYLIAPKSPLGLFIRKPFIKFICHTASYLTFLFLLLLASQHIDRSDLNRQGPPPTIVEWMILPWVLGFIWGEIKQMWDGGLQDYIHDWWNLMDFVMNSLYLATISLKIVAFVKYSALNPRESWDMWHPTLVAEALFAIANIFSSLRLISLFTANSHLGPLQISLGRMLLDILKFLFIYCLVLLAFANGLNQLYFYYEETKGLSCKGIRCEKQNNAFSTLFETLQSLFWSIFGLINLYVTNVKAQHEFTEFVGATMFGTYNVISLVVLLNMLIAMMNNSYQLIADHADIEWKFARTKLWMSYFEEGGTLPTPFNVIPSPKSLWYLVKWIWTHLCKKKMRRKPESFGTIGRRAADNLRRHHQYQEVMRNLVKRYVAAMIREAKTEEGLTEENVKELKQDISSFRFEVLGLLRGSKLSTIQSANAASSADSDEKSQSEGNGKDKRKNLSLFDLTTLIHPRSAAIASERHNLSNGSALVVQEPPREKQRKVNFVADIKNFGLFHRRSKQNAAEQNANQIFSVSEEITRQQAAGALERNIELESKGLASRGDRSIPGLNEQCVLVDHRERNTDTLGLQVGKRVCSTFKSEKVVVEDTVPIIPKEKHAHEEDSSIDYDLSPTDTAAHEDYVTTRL
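Assay system: Stable TRPC4beta/mu-opioid receptor HEK293 cells | Reagent: DAMGO in two steps, submaximal then maximal | Compound dosing: Single concentration per test compound | Signal: Fluo4 Ca2+ flux fluorescence | Evaluation: Per-well B score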
TRPC4 agonist: TRPC4 (mouse) channel activation; Q9QUQ5; HEK293 TRPC4beta/mu-opioid, Fluo4 calcium fluorescence; active compounds read high; B-score at 10 µM; 310,000 compounds, 0.49% hits;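 active means B-score above 5 SD of library B-scores, and initial fluorescence ratio not above library mean plus 5 SD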;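 further: positive B-score marks a calcium rise read as TRPC4 activation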
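Material: TRPC4beta and mu-opioid receptor HEK293 stable cells | Incubation: 45 min room-temperature Fluo4 loading, 110 s read | Detection: Kinetic Fluo4 calcium fluorescence | Measure: Integrated baseline-normalised fluorescence ratio, converted to per-well B score | Benchmarks: Low control buffer alone, high control maximal DAMGO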
TRPC4 potent: TRPC4 (mouse) allosteric potentiation; AID 2227; Q9QUQ5; 310,000 compounds, 0.42% hits; HEK293 TRPC4beta/mu-opioid, DAMGO EC20, Fluo-4 Ca2+ flux; active compounds read high; B-score at 10 µM;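 active means B-score of calcium response area above 5 SD of library B-scores, with initial fluorescence ratio within 5 SD of library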;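 further: B-score of integrated fluorescence ratio over time as area under calcium response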
TRPC6 activator: activates the mouse TRPC6 cation channel | B-score at 10 µM | 310,000 compounds, 0.13% hits | HEK293-TRPC6 membrane potential dye fluorescence; active compounds read high;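 active means B-score of the integrated fluorescence ratio above library mean plus 3 SD, and starting fluorescence ratio within library mean plus 5 SD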;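 further: higher score means more depolarization so channel activation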
TRPC4 spec 2: second check of whether TRPC6 inhibitors also affect mouse TRPC4; shares compounds with TRPC6 inh; 920 compounds, 42% hits; inhibition, % at 10 µM; HEK293 TRPC4/MOR, membrane potential dye fluorescence; channel activated by saturating DAMGO dose;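 active means compounds whose fluorescence signal differed from control wells by over 3 SD, either direction, in both duplicate plates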
TRPC4 spec: selectivity of TRPC6 inhibitors: effect on mouse TRPC4. shares compounds with TRPC6 inh. HEK293 TRPC4/mu-opioid, membrane potential fluorescence. activity change, negative = inhibition, % at 10 µM. 920 compounds, 61% hits. AID 2777;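 active means rise or fall in signal beyond 3 SD of buffer-only wells in both replicate plates, either sign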;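 further: integrated kinetic ratio of fluorescence range over baseline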
HEK293 MPD ctr 2-1: parental HEK293 nonspecific activity of TRPC6 inhibitors, second screen; AID 2779; shares compounds with TRPC6 inh; 920 compounds, 31% hits; parental HEK293 membrane potential dye fluorescence; maximal acetylcholine challenge after compound addition; signal change vs control, % at 10 µM;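 active means membrane potential signal moving either way by over 3 SD of the maximum-effect control, in both duplicate plates, meaning non-specific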
HEK293 MPD ctr-1: checks TRPC6 inhibitor effects in parental HEK293 cells; shares compounds with TRPC6 inh; membrane potential signal change, % at 10 µM; 920 compounds, 60% hits; AID 2780; parental HEK293 membrane potential dye fluorescence;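 active means membrane potential signal shifting up or down by more than 3 SD of buffer-only wells, on both duplicate plates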
HEK293 MPD ctr-2: parental HEK293 nonspecific activity of TRPC6 modulators; shares compounds with TRPC6 inh; membrane potential dye fluorescence; membrane potential signal change, % at 10 µM; 2,400 compounds, 51% hits; AID 488924;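 active means membrane potential signal moves up or down beyond 5 SD from buffer-only wells, on both duplicate plates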
HEK293 MPD ctr 2-2: second check of TRPC6 modulator effects in parental HEK293 cells. shares compounds with TRPC6 inh. membrane potential dye fluorescence; after compound, maximal acetylcholine stimulation. inhibition, % at 10 µM. 2,400 compounds, 14% hits. AID 488926;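 active means membrane potential signal drops by more than 5 SD from the mean control signal, in both duplicate plates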;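 further: plate controls were acetylcholine ECmax control wells for no effect and buffer only wells for full effect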
TRPC4/MOR mod: tests whether TRPC6 modulators also affect mouse TRPC4. AID 488927. percent change from control (negative = decrease, positive = increase), % at 10 µM. 2,400 compounds, 69% hits. shares compounds with TRPC6 inh. HEK293 TRPC4/mu-opioid, membrane potential fluorescence;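 active means membrane potential signal moved up or down beyond 5 SD of buffer control wells, in both duplicate plates, actives on both sides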;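 further: plate controls were assay buffer wells for no effect and DAMGO maximal-effect wells for full effect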
TRPC4/MOR inh 2: second selectivity test of TRPC6 modulators against mouse TRPC4. inhibition, % at 10 µM. AID 488928. shares compounds with TRPC6 inh. 2,400 compounds, 55% hits. HEK293 TRPC4/mu-opioid, membrane potential dye fluorescence; stimulated with maximal-effect DAMGO;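 active means drop in membrane potential signal beyond 5 SD of the control wells in both duplicate plates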;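 further: TRPC4 counter screen for TRPC6 hits run under conditions tuned for TRPC6 not TRPC4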
TRPC6 inh conf: confirmation of mouse TRPC6 inhibitors; shares compounds with TRPC6 inh; HEK293-TRPC6, membrane potential dye, ACh-evoked depolarization; inhibition, % at 10 µM; 3,300 compounds, 43% hits;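 active means fluorescence ratio falls more than 5 SD below the full-stimulation control mean, in both duplicate runs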;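 further: integrated fluorescence ratio of peak minus minimum over baseline after agonist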
TRPC6 act confirm: confirmation of mouse TRPC6 activators; shares compounds with TRPC6 inh; HEK293-TRPC6 membrane potential dye fluorescence, FDSS; activation, % at 10 µM; 2,800 compounds, 11% hits; AID 488961;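 active means ratio signal rise beyond 5 SD above unstimulated control wells' mean, seen in both duplicate runs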;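 further: plate controls were buffer EC0 wells for no effect and acetylcholine ECmax response for full effect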
* = called active by the depositor; i = inactive; . = no result given. A selection: hits, their analogues and other compounds. The true share with any hit is near 2.3%.

SMILES | TRPC6 inh | TRPC4 inh | TRPC4 agonist | TRPC4 potent | TRPC6 activator | TRPC6 inh conf | others
COc1ccc(NC(=S)N(CCCN2CCC(C)CC2)Cc2cccs2)cc1Cl | -5.99* | i | i | i | i | 48.5%* | HEK293 MPD ctr-2=i;HEK293 MPD ctr 2-2=i;TRPC4/MOR mod=i;TRPC4/MOR inh 2=84.5%*;TRPC6 act confirm=i
CC(OC(=O)CCC(=O)N1CCN(S(=O)(=O)c2ccc3ccccc3c2)CC1)C(=O)NC(N)=O (stereo unspecified) | i | i | i | i | i | .
Cc1ccc(/C=C(\C#N)C(=O)Nc2cccc(C)n2)cc1 | i | i | i | i | i | .
Cn1c(=O)c2c(nc(CN3CCc4ccccc4C3)n2Cc2ccccc2)n(C)c1=O | -5.65* | i | i | 46* | i | i | HEK293 MPD ctr-2=i;HEK293 MPD ctr 2-2=i;TRPC4/MOR mod=109.0%*;TRPC4/MOR inh 2=68.5%*
CCc1ccc(/C=C2\SC(=S)N(CCCC(=O)Nc3ccccn3)C2=O)cc1 | i | i | i | i | i | .
Oc1ccccc1Oc1ncc(Br)c(Cl)n1 | i | i | i | i | i | .
CN(C)CCCN(C(=O)c1nc2ccccc2s1)c1nc2ccc(F)cc2s1 | i | i | i | i | i | .
CN(CC(=O)Nc1ccc(Cl)c(C(F)(F)F)c1)C(=O)Cc1c[nH]c2ccccc12 | -5.74* | i | i | i | i | 57.5%* | HEK293 MPD ctr-2=i;HEK293 MPD ctr 2-2=i;TRPC4/MOR mod=-11.0%*;TRPC4/MOR inh 2=48.5%*;TRPC6 act confirm=i
CN1CCCC(OC(=O)c2ccccc2F)C1 (stereo unspecified) | i | i | i | i | i | .
CC1(C)CC(N=C2C([N+](=O)[O-])=CC=C3C2=NC2(CCCCC2)N3O)CC(C)(C)N1 | -5.25* | i | i | i | i | i | HEK293 MPD ctr-2=-130.5%*;HEK293 MPD ctr 2-2=i;TRPC4/MOR mod=-26.0%*;TRPC4/MOR inh 2=29.5%*;TRPC6 act confirm=i
CCCn1ncc(CN2CCCC(C(=O)c3cccc(OC(C)C)c3)C2)c1C (stereo unspecified) | -5.34* | i | i | i | i | 50.5%* | HEK293 MPD ctr-2=118.5%*;HEK293 MPD ctr 2-2=i;TRPC4/MOR mod=24.0%*;TRPC4/MOR inh 2=40.5%*
CC1CCC(NC(=O)CCn2ccc3cc(S(=O)(=O)N4CCCC4)ccc32)CC1 (stereo unspecified) | i | i | i | i | i | .
COC(=O)CSc1nc(-c2ccc(F)cc2)cc(C(F)(F)F)n1 | i | i | i | i | i | .

Screening data as filed in PubChem.
